Here are results for 76 compounds from ChEMBL document CHEMBL4602728, “6-Amino[1,2,5]oxadiazolo[3,4-b]pyrazin-5-ol Derivatives as Efficacious Mitochondrial Uncouplers in STAM Mouse Model of Nonalcoholic Steatohepatitis” (J Med Chem, 2020).

pEC50: −log10 of the molar value.

The nature of the first series: Solubility of compound in PBS at pH 7.4. Type of series: physicochemical. Particulars: buffer.
By solubility is commonly meant the dissolved amount per volume that the medium holds. Low readings indicate a poorly soluble substance, high ones a readily soluble substance. In the case of `Fc1cccc(Nc2nc3nonc3nc2Nc2ccccc2F)c1`, the solubility is < 10 µM.

The next series in a line: Induction of mitochondrial uncoupling in rat L6 cells assessed as increase in oxygen consumption rate incubated for 90 mins by Seahorse XF analyzer based assay. In kind it is mitochondria, Mitochondria.
Conditions: not given
In general, pEC50 refers to the negative decadic logarithm of the EC50, by convention in mol/L. Consider `Oc1nc2nonc2nc1Nc1cccc(F)c1F`, for which the pEC50 is 5.01.
The same measure, in the same setting: the figure for `Cc1cccc(C)c1Nc1nc2nonc2nc1O` is < 4.00.
On to `CCCCCc1ccc(Nc2nc3nonc3nc2O)c(F)c1`, for which the pEC50 was 5.82.
As to `Oc1nc2nonc2nc1NCCc1ccccc1`, the negative-log EC50 (pEC50) is 4.18.
In the case of `Oc1nc2nonc2nc1Nc1ccc(Cl)cc1`, the pEC50 was 4.93.
For `CCCCCCc1ccc(Nc2nc3nonc3nc2O)cc1`, the negative logarithm of the EC50 (pEC50) is 5.33.
With `Oc1nc2nonc2nc1Nc1ccccc1C(F)(F)F`, the negative-log EC50 (pEC50) was 4.97.
For `CCCCOc1ccc(Nc2nc3nonc3nc2O)cc1`, the pEC50 is 5.43.
On the same count and under the same terms, for `Oc1nc2nonc2nc1Nc1cccc(S(F)(F)(F)(F)F)c1` the value was 5.43; for `Oc1nc2nonc2nc1Nc1ccc(OC(F)(F)F)c(F)c1`, 5.54; for `Fc1cccc(Nc2nc3nonc3nc2Nc2ccccc2F)c1`, 6.72.
As for `Oc1nc2nonc2nc1Nc1ccc(C(F)(F)F)c(F)c1`, the pEC50 is 4.94.
`Oc1nc2nonc2nc1Nc1cccc(C(F)(F)F)c1`: the negative logarithm of the EC50 (pEC50) was 4.88.
Still for that read-out and setting: the figure for `Oc1nc2nonc2nc1Nc1cccc(OC(F)(F)F)c1` is 5.29; for `Cc1ccc(CNc2nc3nonc3nc2O)cc1` it is 4.27.
On the same count and under the same terms, the figure for `CC(C)(C)c1cccc(Nc2nc3nonc3nc2O)c1` is 5.66.
With `Oc1nc2nonc2nc1Nc1ccc(OC(F)(F)F)c(Cl)c1`, the pEC50 is 5.52.
In the case of `CCCCOc1cccc(Nc2nc3nonc3nc2O)c1`, the negative-log EC50 (pEC50) was 5.64.
`Oc1nc2nonc2nc1Nc1ccc2c(c1)OC(F)(F)O2`: the pEC50 is 5.12.
With `CCc1ccc(Nc2nc3nonc3nc2O)c(F)c1`, the negative-log EC50 (pEC50) is 5.17.
As to `Oc1nc2nonc2nc1Nc1cc(C(F)(F)F)ccc1F`, the pEC50 is 5.29.
As for `Oc1nc2nonc2nc1Nc1cc(F)cc(F)c1`, the negative logarithm of the EC50 (pEC50) is 4.63.
As to `Oc1nc2nonc2nc1Nc1ccc(OCC(F)(F)F)c(C(F)(F)F)c1`, the negative logarithm of the EC50 (pEC50) is 5.40.
Consider `CC12CC3CC(C)(C1)CC(Nc1nc4nonc4nc1O)(C3)C2`, for which the negative logarithm of the EC50 (pEC50) is 5.70.
For the compound `Oc1nc2nonc2nc1Nc1cc(C(F)(F)F)cc(C(F)(F)F)c1`, the negative logarithm of the EC50 (pEC50) was 5.35.
With `Cc1cc(Nc2nc3nonc3nc2O)ccc1OCC(F)(F)F`, the pEC50 is 5.15.
`CCCCCCc1ccc(Nc2nc3nonc3nc2O)c(F)c1`: the pEC50 is 5.48.
In the case of `CC(Nc1nc2nonc2nc1O)C12CC3CC(CC(C3)C1)C2` (stereo not given), the pEC50 was 5.31.
As for `Oc1nc2nonc2nc1Nc1ccc(OCC2CC2)c(C(F)(F)F)c1`, the negative-log EC50 (pEC50) was 5.74.
On to `CCCCCCCCNc1nc2nonc2nc1O`, for which the pEC50 was 5.47.
Consider `CC(C)(C)c1ccc(Nc2nc3nonc3nc2O)cc1`, for which the negative logarithm of the EC50 (pEC50) is 5.41.
With `Oc1nc2nonc2nc1Nc1cccc(C(F)(F)F)c1F`, the pEC50 is 5.31.
With `Oc1nc2nonc2nc1Nc1ccc(C(O)(C(F)(F)F)C(F)(F)F)cc1`, the negative-log EC50 (pEC50) is 4.47.
On the same count and under the same terms, for `COc1cccc(Nc2nc3nonc3nc2O)c1` the value was 4.12; for `CCCCc1ccc(Nc2nc3nonc3nc2O)c(F)c1`, 5.96; for `CCc1ccc(Nc2nc3nonc3nc2O)cc1`, 4.97.
Turning to `Cc1ccc(Nc2nc3nonc3nc2O)cc1`, the pEC50 was 4.28.
As to `Oc1nc2nonc2nc1NCc1ccc(OC(F)(F)F)cc1`, the pEC50 is 4.87.
On the same count and under the same terms, for `Cc1ccc(Nc2nc3nonc3nc2O)cc1C` the value was 5.52; for `Oc1nc2nonc2nc1Nc1ccc(F)cc1`, 4.41.
As for `Oc1nc2nonc2nc1Nc1ccc(OC(F)F)cc1`, the pEC50 is 4.69.
The same measure, in the same setting: the figure for `Oc1nc2nonc2nc1Nc1ccc(OC(F)(F)Cl)cc1` is 5.72.
In the case of `Oc1nc2nonc2nc1Nc1ccc(OC(F)(F)F)cc1Cl`, the pEC50 is 5.85.
For the compound `COc1cc(OC(F)(F)F)ccc1Nc1nc2nonc2nc1O`, the pEC50 is 5.42.
On to `CC(C)(C#N)c1ccc(Nc2nc3nonc3nc2O)cc1`, for which the negative logarithm of the EC50 (pEC50) was 4.45.
`Oc1nc2nonc2nc1Nc1ccccc1OC(F)(F)F`: the pEC50 was 5.15.
For `Oc1nc2nonc2nc1Nc1ccc(OCC(F)(F)F)c(F)c1`, the pEC50 is 4.98.
On to `O=[N+]([O-])c1cc(Nc2nc3nonc3nc2O)ccc1OC(F)(F)F`, for which the pEC50 was 4.27.
For the compound `Oc1nc2nonc2nc1Nc1ccc(OCCCC(F)(F)F)c(F)c1`, the negative logarithm of the EC50 (pEC50) is 5.38.
Turning to `Oc1nc2nonc2nc1Nc1ccccc1Cl`, the pEC50 was 5.20.
For the compound `Oc1nc2nonc2nc1Nc1ccc(OCC(F)(F)F)cc1`, the negative-log EC50 (pEC50) is 4.37.
As for `Cc1ccc(C(F)(F)F)cc1Nc1nc2nonc2nc1O`, the negative-log EC50 (pEC50) was 4.48.
For the compound `Oc1nc2nonc2nc1Nc1ccccc1`, the pEC50 was 4.18.
Turning to `Oc1nc2nonc2nc1Nc1cccc(F)c1`, the pEC50 was 4.51.
`Oc1nc2nonc2nc1NC(c1ccccc1)c1ccccc1`: the pEC50 was 4.42.
As for `Cc1cc(C)c(Nc2nc3nonc3nc2O)c(C)c1`, the negative-log EC50 (pEC50) was 3.95.
Still for that read-out and setting: the figure for `Oc1nc2nonc2nc1Nc1ccc(OC(F)(F)F)cc1F` is 5.64.
For `Oc1nc2nonc2nc1Nc1ccc2ccccc2c1`, the pEC50 is 5.40.
For the compound `Oc1nc2nonc2nc1Nc1ccc(S(F)(F)(F)(F)F)cc1`, the pEC50 was 5.41.
In the case of `CCCCc1ccc(Nc2nc3nonc3nc2O)cc1`, the negative-log EC50 (pEC50) is 5.68.
On to `CCCCCc1ccc(Nc2nc3nonc3nc2O)cc1`, for which the negative-log EC50 (pEC50) was 5.62.
In the case of `Oc1nc2nonc2nc1Nc1ccc(OC(F)(F)C(F)F)cc1`, the negative-log EC50 (pEC50) is 5.15.
On to `Oc1nc2nonc2nc1Nc1ccc(SC(F)(F)F)cc1`, for which the pEC50 is 5.85.
For the compound `Oc1nc2nonc2nc1Nc1cccc(OCc2ccc(C(F)(F)F)cc2)c1`, the pEC50 was 5.52.
Regarding `CC(=O)c1ccc(Nc2nc3nonc3nc2O)cc1`, the pEC50 is 4.03.
`Oc1nc2nonc2nc1Nc1cccc2ccccc12`: the pEC50 was 4.69.
`Oc1nc2nonc2nc1NC1C2CC3CC(C2)CC1C3` (stereo not given): the pEC50 is 4.64.
Consider `Oc1nc2nonc2nc1Nc1ccc(C(F)(F)F)cc1F`, for which the negative-log EC50 (pEC50) is 5.59.
For the compound `Oc1nc2nonc2nc1NCCC(F)(F)F`, the pEC50 was 3.96.
Still for that read-out and setting: the figure for `Cc1cc(OC(F)(F)F)ccc1Nc1nc2nonc2nc1O` is 5.34.
For the compound `Oc1nc2nonc2nc1Nc1ccccc1F`, the pEC50 is 4.90.
With `Oc1nc2nonc2nc1Nc1ccc(OCCCC(F)(F)F)c(C(F)(F)F)c1`, the negative-log EC50 (pEC50) was 5.68.
As for `Oc1nc2nonc2nc1Nc1ccc(OCc2ccccc2)cc1`, the pEC50 is 5.62.
The same measure, in the same setting: the figure for `Oc1nc2nonc2nc1Nc1ccc2c(c1)OCO2` is 4.33; for `CCc1cccc(Nc2nc3nonc3nc2O)c1` it is 4.60.
Take `Oc1nc2nonc2nc1Nc1ccc(C(F)(F)F)cc1`: the negative-log EC50 (pEC50) is 4.98.

Another series can be described thus: Half life in C57BL/6 mouse at 10 mg/kg, po administered via gavage by LC/MS-MS analysis. Type of series: ADME, organism-based. Particulars: in vivo. In outline: (§1)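 Male C57BL/6 mice aged 9–12 weeks received a single 10 mg/kg oral gavage bolus. The vehicle was methylcellulose 90–91%, Tween 80 2–3% and DMSO 6–8% (v/v). Tail-tip blood was drawn into heparinized capillaries and spun at 2000g for 10 min. Plasma was extracted with acetonitrile:methanol (9:1) and quantified by LC–MS/MS against spiked plasma standards (1–100 ng). n = 3.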
In general, half-life refers to how long it takes for the measured level to halve. `CCCCOc1ccc(Nc2nc3nonc3nc2O)cc1` showed a half-life of 18 min.
`CC(C)(C)c1ccc(Nc2nc3nonc3nc2O)cc1` showed a half-life of 36 min.
The same measure, in the same setting: the figure for `Oc1nc2nonc2nc1Nc1ccc2ccccc2c1` is 24 min.
`CCCCc1ccc(Nc2nc3nonc3nc2O)cc1` gave a half-life of 42 min.

The nature of the next series: Cmax in C57BL/6 mouse at 10 mg/kg, po administered via gavage by LC/MS-MS analysis. In kind it is ADME, organism-based. More on the design: dose 10 mg/kg, route oral. Particulars: in vivo. The method, boiled down:
as §1
By Cmax is commonly meant the maximum level reached in the sampled fluid or tissue. The compound `CCCCOc1ccc(Nc2nc3nonc3nc2O)cc1` came in with a Cmax of 3.4 µM.
With `CC(C)(C)c1ccc(Nc2nc3nonc3nc2O)cc1`, the peak level (Cmax) was 22.3 µM.
The compound `Oc1nc2nonc2nc1Nc1ccc2ccccc2c1` came in with a Cmax of 12.5 µM.
Still for that read-out and setting: the figure for `CCCCc1ccc(Nc2nc3nonc3nc2O)cc1` is 12 µM.
